APJ antag: antagonists of human APJ apelin receptor; P35414; CHO-K1 APJ beta-arrestin complementation, luminescence; hit rate 0.32% among 330,000; inhibition, % at 20 µM;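 active = inhibition above about 40% at 20 µM, limit read from the data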;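 also: cells challenged with 10 nM apelin-13 agonist together with compound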
EBI2 antag: antagonists of human EBI2 receptor | EBI2 beta-arrestin recruitment, luminescence, 7a,25-OHC stimulated | AID 651636 | inhibition, % at 5 µM | hit rate 0.81% among 360,000 | P32249; in the data active = inhibition above about 38%;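 also: enzyme fragment complementation signal reports receptor beta-arrestin coupling in cells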
Target sequence (P32249 whole entry, looked up, the tested form may be a part): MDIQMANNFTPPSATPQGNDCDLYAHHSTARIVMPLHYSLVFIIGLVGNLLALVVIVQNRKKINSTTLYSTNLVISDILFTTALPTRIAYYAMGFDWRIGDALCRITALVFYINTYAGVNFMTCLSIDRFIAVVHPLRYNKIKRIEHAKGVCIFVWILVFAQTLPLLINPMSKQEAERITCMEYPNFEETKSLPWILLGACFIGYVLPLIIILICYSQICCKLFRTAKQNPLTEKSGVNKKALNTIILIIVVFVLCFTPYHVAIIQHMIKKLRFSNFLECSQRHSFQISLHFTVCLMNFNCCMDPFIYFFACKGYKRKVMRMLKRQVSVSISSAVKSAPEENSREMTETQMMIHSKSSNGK
CXCR6 block: blocks human CXCR6 beta-arrestin recruitment. O00574. CHO-K1 PathHunter CXCR6 beta-arrestin, luminescence. inhibition, % at 20 µM. hit rate 0.36% among 360,000. AID 602244; in the data active = inhibition above about 34%, passing the limit was not always enough;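 also: antagonist mode with CXCL16 agonist at 10 nM final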
CCR6 antag: CCR6 (human) receptor antagonism; P51684; CHO-K1 CCR6 PathHunter beta-arrestin, luminescence, CCL20-stimulated; inhibition, % at 20 µM; hit rate 0.49% among 340,000;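 active = compounds whose inhibition of the agonist-driven luminescence signal at 20 µM reaches about 50%, limit read from the data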;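 also: cells stimulated with CCL20 at 14 nM final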
APJ agonist: activates the human apelin receptor APJ; P35414; CHO-K1 APJ PathHunter beta-arrestin, luminescence; 0% DMSO wells, 100% apelin; activation, % at 20 µM; hit rate 0.11% among 330,000; AID 2520;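 active = activation more than six SD over the plate average, tested at 20 µM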
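Material: CHO-K1 APJ beta-arrestin complementation cell line; Input: cell density 1000 per well; Incubation: compound stimulation 90 min at 25 °C, detection 60 min; Signal: luminescence from split beta-galactosidase complementation, Galacton Star/Emerald II substrate; Controls: DMSO-only wells as negative, 10 nM Apelin-13 as positive control.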
A number is an active result; - = inactive; . = no result given. Sampled rows, rich in hits. Any-hit rate of the full collection: about 1.5%.

SMILES	APJ antag	EBI2 antag	CXCR6 block	CCR6 antag	APJ agonist
CCN(CC)c1ccc(Nc2nc(N3CCOCC3)c3ccccc3n2)cc1	-	45	-	-	-
Cc1ccc(NC(=O)c2nc[nH]c2C(=O)N[C@@H](C)c2ccccc2)cc1	-	-	-	-	-
CCCCCCCC/C=C\CCCCCCCC(=O)O	-	-	-	-	-
O=[N+]([O-])c1ccc(NN=Cc2ccccc2O)nc1	.	-	-	.	.
CN(CCO)c1ccc(C=NNc2ccc([N+](=O)[O-])cc2S(=O)(=O)Nc2ccccc2C(=O)O)cc1	-	-	-	62	-
O=C(NC(=S)N1CCN(c2nc(-c3ccccc3)cs2)CC1)c1cncc(Br)c1	-	-	-	57	-
O=C(Nc1ccccc1N1CCOCC1)c1ccc(Cl)c(S(=O)(=O)NCc2ccco2)c1	-	-	-	-	-
CN1CCN(c2ccccc2NC(=O)c2ccc(-c3cccc(Cl)c3)o2)CC1	-	-	-	55	-
O=C(c1nnsc1S(=O)c1ccc(Cl)cc1)N1CCOCC1 (stereo not drawn)	-	-	67	74	-
Cc1ccc(C(=O)CCS(=O)(=O)c2ccc(Br)cc2)cc1	-	-	-	-	-
CC1CCN(S(=O)(=O)c2ccc(NC(=S)NC(=O)c3ccc(Cl)cc3)cc2)CC1	-	-	-	55	-
CCOC(=O)C1=NNC(C(=O)O)C1c1ccccc1 (stereo not drawn)	.	-	-	-	.
Cc1sc(/C=C2\C(=O)ON=C2c2ccccc2)cc1Br	-	.	.	.	-
Cc1cc(C)nc(NC(=O)CSc2ccccn2)n1	-	-	-	-	-
Cc1ccc(NC(=S)NNc2ccc([N+](=O)[O-])cc2S(=O)(=O)Nc2ccccc2C(=O)O)cc1C	.	-	-	68	.
Cc1ccccc1OCCCN1C(=O)C(=O)c2cccc(C)c21	48	-	-	58	-
Oc1c(Cl)cc(CN2CCCCC2)c2cccnc12	-	-	49	.	-
Cc1cccc2c1N(CCCOc1ccc(C(C)(C)C)cc1)C(=O)C2=O	-	-	-	51	-
CCCSc1nc(C)c(C(C)=O)cc1C#N	-	-	-	-	-
COc1cc(/C=C/c2ccc3cccc(O)c3n2)ccc1O	-	-	43	67	-
O=C1CN(C(=O)c2cccc([N+](=O)[O-])c2)CC(=O)N1	-	-	-	-	-
O=C(N/N=C/c1ccccc1O)c1cccc(C(F)(F)F)c1	-	59	-	-	-
C=CS(=O)(=O)c1c2cc(OC)ccc2nc2ccc(OC)cc12	.	-	48	78	.
O=C(O)c1ccccc1NS(=O)(=O)c1ccc(NNC(=S)Nc2ccc(OC(F)F)cc2)c([N+](=O)[O-])c1	.	-	35	53	.
O=C(CCCN1C(=O)/C(=C/c2ccccc2)SC1=S)Nc1cccc(O)c1	-	-	-	-	-
SMILES	APJ antag	EBI2 antag	CXCR6 block	CCR6 antag	APJ agonist
C/C(=N\NC(=O)C1CCCN(S(=O)(=O)c2ccccc2)C1)c1ccccn1 (stereo not drawn)	-	-	40	.	-
Cc1ccccc1NC1=C/C(=N\S(=O)(=O)c2cccs2)c2ccccc2C1=O	-	-	-	56	-
Cc1cc(Br)ccc1SCC(=O)N1CCN(S(=O)(=O)c2ccccc2)CC1	-	83	-	-	-
O=C(Oc1c(CN2CCOCC2)cc(Cl)c2cccnc12)c1ccccc1Cl	-	53	-	-	-
O=C(NCCC1=CCCCC1)C(=O)NCC(c1ccco1)N1CCN(c2ccccc2)CC1 (stereo not drawn)	-	-	-	-	-
CCC(=O)NC(c1ccc(C)cc1)c1cc(Cl)c2cccnc2c1O (stereo not drawn)	-	-	-	56	-
CCOc1cc(/C=N/NC(=O)CN2CCOCC2)ccc1OCc1ccccc1	-	-	-	-	-
O=c1[nH]c(COc2ccc(Br)cc2Cl)nc2ccccc12	-	-	-	-	-
Cc1cc2nc(C3CCCCC3)c(Cc3ccccc3C(F)(F)F)n2c(C)c1Br	.	-	-	.	.
Cc1ccn2c(Nc3ccccc3)c(-c3ccccn3)nc2c1	49	-	-	-	-
Cc1ccc(C(=O)c2c(C)oc3c2C(=O)C(=O)c2ccccc2-3)cc1	-	-	-	72	14
CCN=c1scc(-c2ccc3c(c2)NC(=O)CO3)n1N=C1CCCC1	-	-	-	-	-
Cc1ccccc1C(=O)/C(C#N)=N/Nc1c(C)n(C)n(-c2ccccc2)c1=O	.	-	45	-	.
CC(=O)N1CCn2c3c(c(=O)c4cc(C)ccc42)CCC31 (stereo not drawn)	40	-	-	-	-
O=C(Nc1ccc(Cl)cc1)Nc1ccccc1Sc1ncc([N+](=O)[O-])s1	-	-	-	50	-
COc1cc(S(=O)(=O)NC2CC(C)(C)NC(C)(C)C2)c(OC)cc1Cl	-	-	-	-	-
NS(=O)(=O)c1ccc(N=Nc2c(-c3ccccc3)[nH]n(-c3nc(-c4ccccc4)cs3)c2=O)cc1	-	-	44	-	-
O=[N+]([O-])c1ccc(NN=Cc2ccc(O)cc2O)nc1	.	-	-	63	.
CCN(CC)c1ccc(/C=C2\C(=O)c3ccc(C(=O)O)cc3C2=O)cc1	.	-	49	74	.
COc1ccc(CNC(=S)Nc2ccc3nc(N4CCOCC4)cc(C)c3c2)cc1	-	-	-	-	-
CC(Oc1ccccc1)C(=O)N1CCC2(CC1)Oc1ccc(F)cc1C(=O)C21CC(c2cccnc2)=NO1 (stereo not drawn)	-	42	-	-	-
Oc1c(Cl)cc(Cl)c2cccnc12	.	-	49	63	.
Cc1ccc(-c2ccc(C(=O)NCc3ccc(Cl)cc3)o2)c2ccccc12	-	-	-	-	-
O=C1NC(=S)S/C1=C\C=C\c1ccc([N+](=O)[O-])o1	.	-	-	61	.
COc1ccccc1N1CCN(C(=O)c2cc(C)on2)CC1	-	-	-	-	-
SMILES	APJ antag	EBI2 antag	CXCR6 block	CCR6 antag	APJ agonist
COc1ccccc1-c1cnc(C(O)c2ccc(Cl)cc2C)[nH]1 (stereo not drawn)	.	-	-	.	.
CCOc1ccccc1-n1c(C)nc2cc(C(=O)O)ccc21	-	-	-	-	-
CCN(CC)S(=O)(=O)c1ccc2oc(C(=O)NCc3ccc(C)cc3)c(C)c2c1	-	70	-	-	-
O=[N+]([O-])c1ccc(C=CC=Cc2ccccc2)cc1	.	-	-	.	.
CC(=O)Oc1ccc(C(=O)[C@H]2[C@H]3C(=O)N(c4ccc(C)cc4)C(=O)[C@H]3[C@@H]3C=CC=NN32)cc1	-	-	-	-	-
CCOc1ccccc1C(=O)N/N=C/c1cccc2cccnc12	-	-	-	-	-
C#CC(=O)N(c1cc(OC)ccc1OC)C(C(=O)NC1CCCC1)c1cccs1 (stereo not drawn)	-	50	-	-	-
CC(=O)COc1ncn(-c2ccccc2)n1	-	-	-	-	-
Cc1cccc(Cc2nnc(CCC(=O)N(C)Cc3ccncc3C)o2)c1	-	-	-	-	-

Assay outcomes deposited in PubChem BioAssay by Sanford-Burnham Center for Chemical Genomics.
